Measured values published in paper PMC9326885 (Journal of Food and Drug Analysis, 2017).
Where a name gives a salt, the structure may show the parent alone. Marks after values point to notes of the source that are not given here. One block for each compound: values may come before it.

Tests used:
[1] = Effect of intravenous IS on the elimination of intravenous PSP in rats; assay type: in vivo, rat; details: for AUC(0-t) / clearance / MRT: male, Sprague-Dawley, rat, serum, iv, 5 mg/kg, mean ± S.E., n = 6; for AUC(0-t): AUC0-1440, area under concentration-time curve to 1440 min; for clearance: Cl, the clearance; for MRT: the mean residence time
In short: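 Male Sprague–Dawley rats (370–420 g), fasted 12 h, received IV PSP 5.0 mg/kg with or without IV IS 10.0 mg/kg in a crossover design with a 1-week washout. Blood was drawn at 30–1440 min and serum was deproteinized with methanol and basified with NaOH. Absorbance was read at 560 nm (calibration 0.39–12.5 μg/mL). Noncompartmental analysis; paired t-test.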

[2] = by OATs- and MRPs-mediated transports; cited from earlier work
[3] = Effect of oral indican on the pharmacokinetics of oral MTX in rats; assay type: in vivo, rat; details: mean ± S.E., n = 5; for MRT: male, Sprague-Dawley, rat, serum, po, the mean residence time
In short: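 Male Sprague–Dawley rats (330–400 g), fasted 12 h, were given oral MTX 5.0 mg/kg alone or with oral indican 20.0 or 40.0 mg/kg in a parallel design. Serum MTX was measured by fluorescence polarization immunoassay (calibrated 0–1.0 μmol/L, LLOQ 0.01 μmol/L). Noncompartmental analysis: Cmax observed, AUC by trapezoidal rule to last point. Groups compared by one-way ANOVA with Scheffe's test.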

[4] = intravenous bolus of PSP 5.0 mg/kg alone
[5] = intravenous bolus of PSP 5.0 mg/kg with intravenous bolus of IS 10.0 mg/kg

Effect on the elimination of PSP (serum profiles) ([1]; intravenous IS 10.0 mg/kg with intravenous PSP 5.0 mg/kg): inhibited
Compound: O=S(=O)(O)Oc1c[nH]c2ccccc12 [IS, indoxyl sulfate]

AUC(0-t) [1, 4]: 21.3 µg·h/mL
AUC(0-t) [1, 5]: 64.7 µg·h/mL
clearance [1, 4]: 0.186 ± 0.024 L/h/kg
clearance [1, 5]: 0.06 ± 0.018 L/h/kg
MRT [1, 4]: 6.67 h
MRT [1, 5]: 9.54 h
Compound: O=S1(=O)OC(c2ccc(O)cc2)(c2ccc(O)cc2)c2ccccc21 [PSP, phenolsulfonphthalein]

MRT ([3]; 5 mg/kg, oral MTX 5.0 mg/kg alone): 5.26 h
MRT ([3]; oral MTX 5.0 mg/kg coadministered with indican 20.0 mg/kg): 17 h
MRT ([3]; oral MTX 5.0 mg/kg coadministered with indican 40.0 mg/kg): 16 h
AUC0-2880, area under concentration-time curve to 2880 min ([3]; oral MTX 5.0 mg/kg alone): 63.6 ± 6.9^a μmole•min/L
Compound: CN(Cc1cnc2nc(N)nc(N)c2n1)c1ccc(C(=O)N[C@@H](CCC(=O)O)C(=O)O)cc1 [MTX, Methotrexate]
Fraction of MTX excreted via urine [2]: More than 80%
